Source: PubChem (several laboratories)
SF-1 act = SF-1 (human) activation; Q13285; CHO-K1 Gal4-SF-1 LBD luciferase reporter; % increase over DMSO SF-1-specific signal; activation, % at 10 µM; 1.9% of 65,000 active; AID 522;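 active = activation above the mean activation of all tested compounds plus 3 SD, cut at about 50% in these data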
Target sequence (Q13285 whole entry, looked up, the tested form may be a part): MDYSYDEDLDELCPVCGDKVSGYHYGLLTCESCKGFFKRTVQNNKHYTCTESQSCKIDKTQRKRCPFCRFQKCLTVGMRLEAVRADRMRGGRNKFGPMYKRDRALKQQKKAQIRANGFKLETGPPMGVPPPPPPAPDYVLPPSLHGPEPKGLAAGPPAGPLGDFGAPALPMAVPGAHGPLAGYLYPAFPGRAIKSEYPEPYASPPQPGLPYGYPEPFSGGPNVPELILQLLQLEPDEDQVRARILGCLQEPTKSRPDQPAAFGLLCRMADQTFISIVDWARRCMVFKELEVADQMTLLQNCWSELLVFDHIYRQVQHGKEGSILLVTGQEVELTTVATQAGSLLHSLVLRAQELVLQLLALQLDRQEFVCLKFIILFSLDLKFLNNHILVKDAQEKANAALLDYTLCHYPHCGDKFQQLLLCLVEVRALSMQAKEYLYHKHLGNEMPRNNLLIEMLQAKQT
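Material: Transient Gal4-SF-1 LBD reporter, CHO-K1 | Input: 4,000 cells/well | Dosing: One dose, 10 µM compound, 1% DMSO | Incubation: 20 h compound treatment, 37 °C | Detection: SteadyLite luciferase luminescence | Evaluation: Percent activation relative to DMSO median and mock-transfected background | Benchmarks: DMSO-treated SF-1-transfected cells as negative, DMSO-treated mock-transfected cells lacking SF-1 as background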
M1 ag = activates the M1 muscarinic receptor. CHO-M1 cells, Fluo-4 calcium fluorescence, agonist mode; active compounds read high. B-score at 10 µM. AID 626. 3% of 64,000 active;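 active = fluorescence rise, raw or as B-score row- and column-corrected plate score, outside the 99.7% band of its plate's samples, either direction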
D1 allo mod = D1 dopamine receptor (human) allosteric modulation; P21728; 5.9% of 58,000 active; HEK293 D1, CRE-luciferase, dopamine EC30 potentiation; actives deviate in either direction; B-score at 10 µM;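 active = luminescence count or its row- and column-corrected plate score outside the 99.7% band of the plate's sample wells, on either side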
RORA act = activators of human nuclear receptor RORA; CHO-K1 Gal4-RORA LBD luciferase reporter, luminescence; percent increase over mock-subtracted basal signal; activation, % at 10 µM; 1.5% of 65,000 active; AID 560;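 active = activation above the mean of all tested compounds plus 3 SD, cut at about 49% in these data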
M1 antag = M1 muscarinic receptor (rat) antagonism. 3.4% of 64,000 active. P08482. B-score at 10 µM. CHO-M1 cells, Fluo-4 calcium, ACh EC80 antagonist mode; active compounds read low. AID 628;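 active = calcium fluorescence response, raw or row-and-column corrected B-score, differing from the plate sample mean either way at a set confidence level, mostly lower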
mHtt clearance = compounds clearing mutant huntingtin protein | HeLa Exon1htt(103Q)mCFP, aggregate imaging; zero = plate's median compound well | inhibition, % at 1.5 µM | 0.42% of 47,000 active;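 active = inhibition of aggregate fluorescence above about 70%, also judged a hit by eye on the cell image, limit read from the data, passing the limit was not always enough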;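 note: cells exposed to compound for three days before fixation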
M1 antag confirm = confirmation of rat M1 muscarinic receptor antagonists; shares compounds with M1 antag; CHO-M1 cells, Fluo-4 calcium, ACh EC80 antagonism; active compounds read low; calcium response (max-min fluorescence) at 10 µM; 43% of 1,700 active;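 active = calcium response below the same-plate mean of wells given acetylcholine alone at its 80%-effect dose, minus 3 SD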
mGluR4 antag = selectivity test for M1 antagonists: human mGluR4 receptor; shares compounds with M1 antag; CHO-mGluR4 calcium flux, Fluo-4 fluorescence, glutamate EC80; active compounds read low; fluorescence response (max-min) at 10 µM; 0.9% of 1,700 active; AID 678;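 active = fluorescence response below the plate's average for near-maximal glutamate wells, less 3 SD of those wells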;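 note: raw unnormalized fluorescence span taken in the window right after glutamate addition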
Of the large screens only hits and unclear results are named; the others gave an inactive call (follow-up assays come after a bar, where shown). Hits are enriched below; roughly 11% of the tested compounds scored in any of these assays.

CCN(CC)c1ccc(-c2nc3cnccc3n2C)cc1	RORA act 67, M1 antag -14 (no result: mHtt clearance) | M1 antag confirm 64 | mGluR4 antag inactive
Nn1c(-c2ccccn2)nnc1-c1ccccn1	M1 antag -3.1 | M1 antag confirm inactive | mGluR4 antag inactive
CCSc1nc(-c2ccc(OC)cc2)n(-c2nc3ccccc3s2)n1	none
COC(=O)C1=C(C)N(c2cc(Cl)cc(Cl)c2)C(=O)C1	none (no result: mHtt clearance)
Clc1ccc(Oc2nnnn2-c2ccccc2)cc1	none (no result: SF-1 act, M1 ag, D1 allo mod, RORA act, M1 antag)
Cc1cccc(Nc2nc(N)nc(CN3CCN(c4ccccc4)CC3)n2)c1	none (no result: mHtt clearance)
Cc1ccc2[nH]c3c(c2c1)CN(C(=O)CN1CCN(Cc2ccc4c(c2)OCO4)CC1)CC3	none (no result: mHtt clearance)
CCCCn1c(SCc2cccnc2)nc2c1c(=O)n(C)c(=O)n2C	none (no result: mHtt clearance)
COc1ccc(NC(=O)c2ccc(CN3CCN(c4ccccc4)CC3)cc2)cc1OC	M1 antag -2.7 (no result: mHtt clearance) | M1 antag confirm inactive | mGluR4 antag inactive
COC(=O)c1sc(NC(=O)Cc2cccs2)nc1C	none
CCN(CCCNC(=O)C1CCN(S(=O)(=O)c2cccc3nonc23)CC1)Cc1ccccc1	M1 antag -6.83 (no result: mHtt clearance) | M1 antag confirm 304 | mGluR4 antag inactive
CCC(Sc1nc(C)cc(=O)[nH]1)C(=O)Nc1nnc(C)s1 (stereo unspecified)	M1 antag -2.46 | M1 antag confirm inactive | mGluR4 antag inactive
CCNc1nnc(-c2ccc(C)cc2)o1	none
O=S(=O)(c1ccccc1F)N(Cc1ccco1)Cc1nnc(-c2ccccc2Br)o1	none
CCOC(=O)C1CCCN(C(=O)c2cc3c(C)nc4ccccc4c3o2)C1 (stereo unspecified)	M1 antag -2.68 | M1 antag confirm 486 | mGluR4 antag 143
Cc1ccc(C(C(=O)NC2CCCC2)N2CCCCC2)cc1 (stereo unspecified)	M1 antag -3.45 (no result: mHtt clearance) | M1 antag confirm 468 | mGluR4 antag inactive
COc1ccc(CCN2C(=O)CC(Sc3ncccc3C(=O)O)C2=O)cc1OC (stereo unspecified)	M1 antag -2.4 | M1 antag confirm inactive | mGluR4 antag inactive
COc1ccc(-c2c(C)nn(-c3ccccc3)c2N)cc1OC	none (no result: SF-1 act, M1 ag, D1 allo mod, RORA act, M1 antag)
O=C(Nc1ccc(Oc2ccccc2)cc1)c1cnc2n(c1=O)CCS2	none (no result: mHtt clearance)
O=C(Nc1ccc(S(=O)(=O)N2CCCc3ccccc32)cc1)C1CCCO1 (stereo unspecified)	M1 antag -9.7 (no result: mHtt clearance) | M1 antag confirm 29 | mGluR4 antag inactive
Clc1cc(Br)ccc1OCCn1ccnc1	M1 antag -3.3 | M1 antag confirm 442 | mGluR4 antag inactive
Brc1cccc(-c2cnc3n2CCCCC3)c1	D1 allo mod -3.3, M1 antag -12 (no result: mHtt clearance) | M1 antag confirm 81 | mGluR4 antag inactive
CC(=O)c1ccccc1Oc1nc(CN2CCOCC2)nc2scc(-c3cccs3)c12	M1 antag -2.3 (no result: mHtt clearance) | M1 antag confirm 478 | mGluR4 antag inactive
c1ccc2c(c1)CCN(CCCNc1nc3ccccc3n3cnnc13)C2	none
CCc1ccc(OCc2nnc(SCCN3CCOCC3)n2CC)cc1	M1 antag -3.22 (no result: mHtt clearance) | M1 antag confirm 313 | mGluR4 antag inactive
Cc1nn(C)c(C)c1NC(=O)c1ccc(S(=O)(=O)N(C)C)cc1	none
CCCCOc1ccccc1NC(=O)CC1SC(=NCC)N(CC)C1=O (stereo unspecified)	M1 antag -2.83 (no result: D1 allo mod, mHtt clearance) | M1 antag confirm inactive | mGluR4 antag inactive
Cn1c(=O)c2c(SCc3cccnc3)nc(CC(C)(C)C)nc2n(C)c1=O	none (no result: D1 allo mod, mHtt clearance)
O=C(Nc1ccc(Cl)cc1)N1CCSCC1	M1 antag -2.29 (no result: mHtt clearance) | M1 antag confirm inactive | mGluR4 antag inactive
